Measured values taken from article PMC4971946 (Pharmacognosy Magazine, 2016).

Target: rat intestinal sucrase (Rattus norvegicus, UniProt P23739)
Experiment: Assay of sucrase inhibitory activity
Format: biochemical
Summary of the method: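 Rat intestinal sucrase-isomaltase prepared by Dahlqvist's method. Enzyme preincubated 10 min at 37°C with test sample (25–200 µg/ml, maleate buffer pH 6.0); reaction started with 60 mM sucrose solution, stopped after 30 min with 3,5-dinitrosalicylic acid reagent, boiled 5 min, A540 read. % inhibition relative to untreated-enzyme control lacking sample; three experiments.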

rat intestinal sucrase, sequence (P23739 whole entry): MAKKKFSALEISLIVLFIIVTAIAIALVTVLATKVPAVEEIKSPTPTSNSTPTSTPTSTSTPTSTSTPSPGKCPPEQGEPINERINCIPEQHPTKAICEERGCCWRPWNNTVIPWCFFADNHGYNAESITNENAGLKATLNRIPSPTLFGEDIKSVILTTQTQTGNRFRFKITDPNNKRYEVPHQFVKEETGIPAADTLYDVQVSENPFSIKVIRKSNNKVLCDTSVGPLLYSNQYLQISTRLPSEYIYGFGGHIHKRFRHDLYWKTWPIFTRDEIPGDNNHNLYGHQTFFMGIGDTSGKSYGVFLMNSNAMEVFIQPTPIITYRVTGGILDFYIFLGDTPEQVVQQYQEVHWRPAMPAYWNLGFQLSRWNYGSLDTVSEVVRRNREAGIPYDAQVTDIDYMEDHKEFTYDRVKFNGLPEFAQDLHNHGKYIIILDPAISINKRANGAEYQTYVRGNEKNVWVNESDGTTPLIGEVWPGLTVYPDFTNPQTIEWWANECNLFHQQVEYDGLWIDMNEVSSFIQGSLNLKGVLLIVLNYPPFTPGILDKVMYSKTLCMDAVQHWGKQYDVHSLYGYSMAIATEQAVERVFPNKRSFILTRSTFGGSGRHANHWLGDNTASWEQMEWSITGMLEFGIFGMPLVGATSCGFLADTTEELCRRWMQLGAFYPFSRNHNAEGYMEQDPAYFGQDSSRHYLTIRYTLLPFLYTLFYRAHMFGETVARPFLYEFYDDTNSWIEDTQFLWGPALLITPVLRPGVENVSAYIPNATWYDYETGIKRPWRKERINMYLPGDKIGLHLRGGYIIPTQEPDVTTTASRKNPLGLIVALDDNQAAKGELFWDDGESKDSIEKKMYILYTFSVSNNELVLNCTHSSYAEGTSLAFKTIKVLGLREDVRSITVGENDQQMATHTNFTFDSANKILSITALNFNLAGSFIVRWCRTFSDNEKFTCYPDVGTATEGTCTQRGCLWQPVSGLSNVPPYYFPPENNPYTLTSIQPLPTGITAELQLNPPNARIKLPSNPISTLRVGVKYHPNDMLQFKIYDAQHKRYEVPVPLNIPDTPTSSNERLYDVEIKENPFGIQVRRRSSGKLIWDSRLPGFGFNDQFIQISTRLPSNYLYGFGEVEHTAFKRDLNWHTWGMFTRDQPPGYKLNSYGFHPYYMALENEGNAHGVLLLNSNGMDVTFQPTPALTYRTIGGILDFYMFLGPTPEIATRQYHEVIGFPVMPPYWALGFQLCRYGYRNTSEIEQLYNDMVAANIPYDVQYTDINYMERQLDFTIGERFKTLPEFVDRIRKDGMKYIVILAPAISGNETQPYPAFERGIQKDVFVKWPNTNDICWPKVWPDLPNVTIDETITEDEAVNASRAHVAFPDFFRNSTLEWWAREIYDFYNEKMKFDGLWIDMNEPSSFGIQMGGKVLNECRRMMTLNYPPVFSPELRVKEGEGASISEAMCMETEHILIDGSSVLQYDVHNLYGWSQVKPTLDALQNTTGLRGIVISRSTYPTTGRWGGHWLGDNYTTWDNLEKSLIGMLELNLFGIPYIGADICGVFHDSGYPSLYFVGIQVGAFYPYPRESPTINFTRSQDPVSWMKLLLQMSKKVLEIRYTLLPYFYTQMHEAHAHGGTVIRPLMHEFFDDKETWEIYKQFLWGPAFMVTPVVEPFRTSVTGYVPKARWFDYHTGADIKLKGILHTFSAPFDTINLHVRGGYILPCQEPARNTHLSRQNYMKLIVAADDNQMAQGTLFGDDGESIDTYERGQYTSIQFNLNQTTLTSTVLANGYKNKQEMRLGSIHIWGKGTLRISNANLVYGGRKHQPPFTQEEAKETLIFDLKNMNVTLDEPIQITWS

IC50 [µM]	sucrase inhibitory activity IC50 (rat intestinal sucrase, in vitro) [mg/L]	Compound
217	–	O=c1c(O[C@@H]2O[C@@H](CO)[C@H](O)[C@H]2O)c(-c2ccc(O)c(O)c2)oc2cc(O)cc(O)c12 [Compound 3, avicularin]
148	–	O=C1OC[C@H]2OC(=O)c3cc(O)c(O)c(O)c3-c3c(O)c(O)c(O)c4c3C(=O)O[C@H]([C@H]3OC(=O)c5c-4c(O)c(O)c(O)c5[C@H]3O)[C@@H]2OC(=O)c2cc(O)c(O)c(O)c2-c2c1cc(O)c(O)c2O [Compound 4, castalagin]
–	195.62	O=C1O[C@H]2[C@H](O)[C@@H](CO)OC(O)[C@@H]2OC(=O)c2cc(O)c(O)c(O)c2-c2c1cc(O)c(O)c2O (stereo partly drawn) [Compound 2, 2,3-hexahydroxydiphenoyl-(α/β)-D-^4C1-glucopyranose]
194	–	O=c1c(O[C@@H]2O[C@H](CO)[C@@H](O)[C@H](O)[C@H]2O)c(-c2ccc(O)c(O)c2)oc2cc(O)cc(O)c12 [Compound 5, quercetin-3-O-glucoside]
